According to ChEMBL document CHEMBL1142087 (Antimicrob Agents Chemother, 2007):
Calls of active or inactive are those of the source. No cut-off for these calls is given here.

Assays:
[1] = tested on: Influenza A virus; assay: Inhibition of influenza A virus (A/duck/Minnesota/1525/1981 (H5N1)) replication in MDCK cells by virus yield reduction assay; assay type: functional
[2] = tested on: Influenza A virus; assay: Inhibition of Influenza A virus (A/gull/Pennsylvania/4175/83 (H5N1)) replication in MDCK cells by virus yield reduction assay; assay type: functional
[3] = tested on: Mus musculus; assay: Effect on survival of BALB/c mouse infected with influenza A virus (A/duck/Minnesota/1525/1981 (H5N1)) at 300 mg/kg/day, po qid for 5 days administered 1 hr after infection relative to carboxymethyl cellulose; assay type: functional, organism-based
[4] = tested on: Mus musculus; assay: Effect on survival of BALB/c mouse infected with influenza A virus (A/duck/Minnesota/1525/1981 (H5N1)) at 100 mg/kg/day, po qid for 5 days administered 1 hr after infection relative to carboxymethyl cellulose; assay type: functional, organism-based
[5] = tested on: Mus musculus; assay: Effect on survival of BALB/c mouse infected with influenza A virus (A/duck/Minnesota/1525/1981 (H5N1)) at 100 mg/kg/day, po once daily for 5 days administered 1 hr after infection relative to carboxymethyl cellulose; assay type: functional, organism-based
[6] = tested on: Mus musculus; assay: Effect on survival of BALB/c mouse infected with influenza A virus (A/duck/Minnesota/1525/1981 (H5N1)) at 3 mg/kg/day, po once daily for 5 days administered 1 hr after infection relative to carboxymethyl cellulose; assay type: functional, organism-based
[7] = tested on: Mus musculus; assay: Lowering of arterial oxygen saturation decline in BALB/c mouse infected with influenza A virus (A/duck/Minnesota/1525/1981 (H5N1)) at 300 mg/kg/day, po once daily for 5 days administered 1 hr after infection measured on day 11 relative to carboxymethyl cellulose; assay type: functional
[8] = tested on: Mus musculus; assay: Lowering of arterial oxygen saturation decline in BALB/c mouse infected with influenza A virus (A/duck/Minnesota/1525/1981 (H5N1)) at 100 mg/kg/day, po once daily for 5 days administered 1 hr after infection measured on day 11 relative to carboxymethyl cellulose; assay type: functional
[9] = tested on: Mus musculus; assay: Lowering of arterial oxygen saturation decline in BALB/c mouse infected with influenza A virus (A/duck/Minnesota/1525/1981 (H5N1)) at 10 mg/kg/day, po once daily for 5 days administered 1 hr after infection measured on day 11 relative to carboxymethyl cellulose; assay type: functional
[10] = tested on: Mus musculus; assay: Effect on survival of BALB/c mouse infected with influenza A virus (A/duck/Minnesota/1525/1981 (H5N1)) at 33 mg/kg/day, po qid for 5 days administered 1 hr after infection relative to carboxymethyl cellulose; assay type: functional, organism-based
[11] = tested on: Mus musculus; assay: Inhibition of increase in lung weight of BALB/c mouse infected with influenza A virus (A/duck/Minnesota/1525/1981 (H5N1)) at 300 mg/kg/day, po qid for 5 days administered 1 hr after infection measured on day 6 relative to carboxymethyl cellulose; assay type: functional
[12] = tested on: Mus musculus; assay: Inhibition of increase in lung weight of BALB/c mouse infected with influenza A virus (A/duck/Minnesota/1525/1981 (H5N1)) at 33 mg/kg/day, po qid for 5 days administered 1 hr after infection measured on day 6 relative to carboxymethyl cellulose; assay type: functional
[13] = tested on: Mus musculus; assay: Lowering of Arterial oxygen saturation decline in BALB/c mouse infected with influenza A virus (A/duck/Minnesota/1525/1981 (H5N1)) at 300 mg/kg/day, po qid for 5 days administered 1 hr after infection measured on day 11 relative to carboxymethyl cellulose; assay type: functional
Summary of the method: (§1)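 Arterial oxygen saturation was measured by pulse oximeter, with the ear probe placed on the thigh and read after 30 s stabilization. Values were taken on day 11, 10 mice per group. Mice dead from infection were assigned 75%. Means were compared with CMC controls by t test.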

[14] = tested on: Mus musculus; assay: Effect on survival in BALB/c mouse infected with influenza A virus (A/duck/Minnesota/1525/1981 (H5N1)) at 300 mg/kg/day, po administered 12 hrs after infection relative to carboxymethyl cellulose; assay type: functional, organism-based
[15] = tested on: Mus musculus; assay: Effect on survival in BALB/c mouse infected with influenza A virus (A/duck/Minnesota/1525/1981 (H5N1)) at 600 mg/kg/day, po administered 12 hrs after infection relative to carboxymethyl cellulose; assay type: functional, organism-based
[16] = tested on: Mus musculus; assay: Effect on survival in BALB/c mouse infected with influenza A virus (A/duck/Minnesota/1525/1981 (H5N1)) at 300 mg/kg/day, po administered 48 hrs after infection relative to carboxymethyl cellulose; assay type: functional, organism-based
[17] = tested on: Mus musculus; assay: Effect on survival in BALB/c mouse infected with influenza A virus (A/duck/Minnesota/1525/1981 (H5N1)) at 600 mg/kg/day, po administered 48 hrs after infection relative to carboxymethyl cellulose; assay type: functional, organism-based
[18] = tested on: Mus musculus; assay: Lowering of arterial oxygen saturation decline in BALB/c mouse infected with influenza A virus (A/duck/Minnesota/1525/1981 (H5N1)) at 3 mg/kg/day, po once daily for 5 days administered 1 hr after infection measured on day 11 relative to carboxymethyl cellulose; assay type: functional
[19] = tested on: Mus musculus; assay: Lowering of arterial oxygen saturation decline in BALB/c mouse infected with influenza A virus (A/duck/Minnesota/1525/1981 (H5N1)) at 300 mg/kg/day, po qid for 5 days administered 24 hrs after infection measured on day 11 relative to carboxymethyl cellulose; assay type: functional
[20] = tested on: Mus musculus; assay: Lowering of arterial oxygen saturation decline in BALB/c mouse infected with influenza A virus (A/duck/Minnesota/1525/1981 (H5N1)) at 300 mg/kg/day, po qid for 5 days administered 36 hrs after infection measured on day 11 relative to carboxymethyl cellulose; assay type: functional
[21] = tested on: Mus musculus; assay: Lowering of arterial oxygen saturation decline in BALB/c mouse infected with influenza A virus (A/duck/Minnesota/1525/1981 (H5N1)) at 300 mg/kg/day, po qid for 5 days administered 60 hrs after infection measured on day 11 relative to carboxymethyl cellulose; assay type: functional
[22] = tested on: Mus musculus; assay: Lowering of arterial oxygen saturation decline in BALB/c mouse infected with influenza A virus (A/duck/Minnesota/1525/1981 (H5N1)) at 300 mg/kg/day, po qid for 5 days administered 96 hrs after infection measured on day 11 relative to carboxymethyl cellulose; assay type: functional
[23] = tested on: Mus musculus; assay: Lowering of arterial oxygen saturation decline in BALB/c mouse infected with influenza A virus (A/duck/Minnesota/1525/1981 (H5N1)) at 300 mg/kg/day, po qid for 5 days administered 120 hrs after infection measured on day 11 relative to carboxymethyl cellulose; assay type: functional
[24] = tested on: Mus musculus; assay: Lowering of Arterial oxygen saturation decline in BALB/c mouse infected with influenza A virus (A/duck/Minnesota/1525/1981 (H5N1)) at 300 mg/kg/day, po twice daily for 5 days administered 1 hr after infection measured on day 11 relative to carboxymethyl cellulose; assay type: functional
[25] = tested on: Mus musculus; assay: Lowering of Arterial oxygen saturation decline in BALB/c mouse infected with influenza A virus (A/duck/Minnesota/1525/1981 (H5N1)) at 100 mg/kg/day, po twice daily for 5 days administered 1 hr after infection measured on day 11 relative to carboxymethyl cellulose; assay type: functional; summary of the method: as §1
[26] = tested on: Mus musculus; assay: Lowering of Arterial oxygen saturation decline in BALB/c mouse infected with influenza A virus (A/duck/Minnesota/1525/1981 (H5N1)) at 30 mg/kg/day, po twice daily for 5 days administered 1 hr after infection measured on day 11 relative to carboxymethyl cellulose; assay type: functional; summary of the method: as §1

NC(=O)c1nc(F)cnc1O [FAVIPIRAVIR]
EC90 [1]: 2.6 µM
EC90 [2]: 7.7 µM
Activity [3]: Active
Activity [4]: Active
Activity [5]: Active
Activity [6]: inactive
Activity [7]: 82.7%
Activity [8]: 80.8%
Activity [9]: 77%
Activity [10]: Active
Activity [11]: 146 mg
Activity [12]: 217 mg
Activity [13]: 88.6%
Activity [14]: Active
Activity [15]: Active
Activity [16]: Active
Activity [17]: Active
Activity [18]: 75%
Activity [19]: 85.3%
Activity [20]: 84.6%
Activity [21]: 84.6%
Activity [22]: 81.2%
Activity [23]: 76%
Activity [24]: 86.9%
Activity [25]: 84.2%
Activity [26]: 79.8%
